Source: article PMC10617274 (Therapeutic Advances in Infectious Disease, 2023)

How the values were obtained:
[1] = Cytotoxicity in mouse peritoneal macrophages; format: cell-based, BALB/c mice; details: BALB/c, Macrophages CC50 + SD, resazurin
How it was run: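 Peritoneal lavage cells from BALB/c mice, in RPMI + 10% heat-inactivated FBS, seeded at 3 × 10⁵ macrophages/mL, left to adhere 2 h at 33°C, 5% CO₂; non-adherent cells washed off with PBS. Test compound from 650 µM top, 8 serial 1:2.5 dilutions, quadruplicate, 48 h. Then 3 mM resazurin (stock), fluorescence after 4 h; CC50 by non-linear curve fit; at least three independent trials.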

[2] = tested on: L. amazonensis promastigotes; assay: Susceptibility assay in promastigotes; format: cell-based, Leishmania amazonensis (MHOM/BR/77/LTB0016 strain); details: Leishmania amazonensis, 72 h, read-out: Promastigotes IC50 + SD

IC50 [2]: 30 ± 14 nM
SMILES: C[C@@H]1[C@H](O)[C@@H](C)/C=C/C=C/C=C/C=C/C=C/C=C/C=C/[C@H](O[C@@H]2O[C@H](C)[C@@H](O)[C@H](N)[C@@H]2O)C[C@@H]2O[C@](O)(C[C@@H](O)C[C@@H](O)[C@H](O)CC[C@@H](O)C[C@@H](O)CC(=O)O[C@H]1C)C[C@H](O)[C@H]2C(=O)O [Amphotericin B]
CC50 at 48 h [1]: 5800 ± 500 nM
